From PubChem
Tb MetRS inh: blocks T. brucei methionyl-tRNA synthetase activity; hit rate 0.4% among 360,000; AID 624268; inhibition, % at 11.9 µM; purified T. brucei MetRS, ATP depletion, Kinase-Glo luminescence;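 active means inhibition above a per-plate cutoff of the control wells' mean inhibition plus 3 SD, cut at about 5.5% in these data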
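assay system = parasite MetRS enzyme | timing = 15 min preincubation, 2 h reaction, all 25 °C | evaluation = percent inhibition relative to median high and low control wells | medium = HEPES buffer containing pyrophosphatase, BSA, spermine, DTT | compound = single dose, 11.9 µM final nominal, 0.9% final DMSO | detection = Kinase-Glo luminescence, ATP depletion format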
TPT1 inh: blocks Candida albicans tRNA 2'-phosphotransferase | recombinant caTPT1, FP RNA substrate dephosphorylation | inhibition, % at 5 µM | hit rate 0.81% among 300,000;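 active means inhibition above the mean of all tested compounds plus 3 SD, set per screening campaign, cut at about 24% in these data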
IDE inh: inhibits human insulin-degrading enzyme in HEK cells. P14735. AID 434962. inhibition, % at 5.59 µM. hit rate 0.41% among 320,000. FAbetaB cleavage, fluorescence polarization;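 active means percent inhibition above the average of all tested compounds plus 3 SD, set per screening campaign, cut at about 16% in these data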;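 further: IDE supplied by intact live HEK cells; FP after avidin binding of uncleaved biotin substrate so inhibition keeps polarization high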
IDE act: boosts human insulin-degrading enzyme activity in HEK cells; AID 493087; hit rate 0.073% among 340,000; activation, % at 5.96 µM; FAbeta-B cleavage, fluorescence polarization; 0% vehicle, 100% cell-free pure enzyme wells; P14735;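 active means activation above the mean of all tested compounds plus 3 SD, set per screening campaign, cut at about 17% in these data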
HNF4A DNA FP: change in binding of human HNF4 alpha to DNA | P41235 | HNF4a-FITC DNA binding, fluorescence polarization, 1 h | activity change, % at 10 µM | hit rate 0.3% among 360,000; in the data active means activity change above about 30%, passing the limit was not always enough
CSN deneddyl inh: inhibitors of human CSN-mediated cullin deneddylation | Q92905 | Purified CSN, SCF-Nedd8-OG deneddylation, fluorescence polarization | inhibition, % at 12.5 µM | hit rate 0.38% among 360,000 | AID 651999;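 active means pattern-corrected inhibition above about 35%, with an unprinted fluorescence ratio check between 0.5 and 1.5, limit read from the data, passing the limit was not always enough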
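Assay system: HEK293T-derived human Csn5 enzyme; quantity: 0.24 nM enzyme; medium: Tris/NaCl/DTT buffer, pH 7.5; also added: substrate SCFSkp2-Nedd8OG, 10 nM; doses: 12.5 µM compound; schedule: 90 min reaction at room temperature; signal: FP; read-out: % inhibition of substrate cleavage by Csn5; benchmarks: substrate-only high control, full reaction low control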
CSN5 deneddyl: Csn5 (human) deneddylation inhibition, single-concentration validation; hit rate 62% among 540; shares compounds with CSN deneddyl inh; inhibition, % at 16.6 µM; Csn5 deneddylation of SCF-Nedd8OG, fluorescence polarization, 90 min; in the data active means inhibition above about 50%
MMP2 cntr CSN: blocks human MMP-2 in a CSN deneddylation counter-screen | recombinant MMP-2, FRET substrate fluorescence, 60 min | inhibition, % at 16.6 µM | shares compounds with CSN deneddyl inh | hit rate 33% among 540;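 active means corrected plate-normalized z-score of 5 or more, or -5 or less, or inhibition of 15% or more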
Target sequence (P08253 whole entry, looked up): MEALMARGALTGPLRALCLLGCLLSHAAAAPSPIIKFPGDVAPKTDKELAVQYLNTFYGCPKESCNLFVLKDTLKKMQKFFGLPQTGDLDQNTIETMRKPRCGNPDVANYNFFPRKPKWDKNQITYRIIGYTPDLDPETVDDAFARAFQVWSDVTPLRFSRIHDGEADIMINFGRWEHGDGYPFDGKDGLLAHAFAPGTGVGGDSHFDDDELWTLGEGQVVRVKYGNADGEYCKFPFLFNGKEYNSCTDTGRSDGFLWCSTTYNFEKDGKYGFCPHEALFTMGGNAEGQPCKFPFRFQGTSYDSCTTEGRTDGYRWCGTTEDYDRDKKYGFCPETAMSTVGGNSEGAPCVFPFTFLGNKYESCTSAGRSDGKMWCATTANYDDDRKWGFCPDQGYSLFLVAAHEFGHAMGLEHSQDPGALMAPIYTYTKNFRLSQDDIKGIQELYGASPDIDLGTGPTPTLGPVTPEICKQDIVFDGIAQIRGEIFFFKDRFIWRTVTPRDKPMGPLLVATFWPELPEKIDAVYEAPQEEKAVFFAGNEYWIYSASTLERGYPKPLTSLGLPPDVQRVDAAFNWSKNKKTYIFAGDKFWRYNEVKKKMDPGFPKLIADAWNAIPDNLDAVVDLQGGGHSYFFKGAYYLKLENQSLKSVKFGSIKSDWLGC
Thrombin counter: blocks bovine thrombin in a CSN deneddylation counter-screen; hit rate 49% among 540; inhibition, % at 16.6 µM; bovine thrombin cleavage of Ub4-pepOG, fluorescence polarization; shares compounds with CSN deneddyl inh;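 active means inhibition at or above a set limit, with a fluorescence interference ratio between 0.5 and a set maximum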
Each line names hits and unclear results; the compound was inactive in the other large screens (follow-up assays come after a bar, where shown). The list is not random: actives were taken first. Their share in the collection is about 1.7%.

Cc1ccc(CSc2nnc(SCC(=O)N/N=C/c3c[nH]c4ccccc34)s2)cc1	HNF4A DNA FP 107.9, CSN deneddyl inh 60.6 (no result: TPT1 inh, IDE inh) | CSN5 deneddyl 66.9 | MMP2 cntr CSN 23.4 | Thrombin counter inactive
CN(C)c1ccc(C=c2c3cc(O)ccc3n3c2cc(-c2ccccc2)[n+]3C)cc1	CSN deneddyl inh 138 (no result: TPT1 inh, IDE inh) | CSN5 deneddyl inactive | MMP2 cntr CSN 100 | Thrombin counter 68
CC(C)Cn1c(N)c(C(=O)NCC2CCCO2)c2nc3ccccc3nc21 (stereo not given)	CSN deneddyl inh 43 | CSN5 deneddyl 103 | MMP2 cntr CSN inactive | Thrombin counter inactive
O=C(CSc1ncnc2sc3c(c12)CCCCC3)NCc1ccco1	none
C=CCOC(=O)c1cc(-c2ccc(/C=C3\C(=O)NC(=O)C(C#N)=C3C)o2)ccc1Cl	CSN deneddyl inh 43 (no result: TPT1 inh, IDE inh) | CSN5 deneddyl 18 | MMP2 cntr CSN 24 | Thrombin counter inactive
Cc1cccc(N=C2NC(=O)/C(=C/C=C/c3ccco3)S2)c1C	CSN deneddyl inh 58.3 | CSN5 deneddyl 63.3 | MMP2 cntr CSN 17.6 | Thrombin counter 37.5
COC(=O)[C@]12CCCCC=C1N(CCc1ccc(OC)c(OC)c1)C(=O)[C@H](CC(=O)NCCCCc1ccccc1)C2	none (no result: TPT1 inh, IDE inh, IDE act)
CN(C)c1ccc(C=C(C#N)C(=O)c2ccccc2)cc1Br	none (no result: TPT1 inh, IDE inh, IDE act)
Brc1ccc(-c2nn3c(-c4ccco4)nnc3s2)o1	CSN deneddyl inh 41.1 | CSN5 deneddyl 95.4 | MMP2 cntr CSN inactive | Thrombin counter inactive
CN1CCN(NC(=O)c2ccc(S(=O)(=O)N3CC4(C)CC3CC(C)(C)C4)cc2)CC1 (stereo not given)	none
COc1ccc(C(=O)NCCCn2nc(C)cc2C)cc1S(=O)(=O)N1CCOCC1	none (no result: TPT1 inh, IDE inh)
COC(=O)/C=C1\SC(=Nc2ccc(Cl)c(Cl)c2)NC1=O	none
CCOc1cccc(/C=C(/C#N)c2nc3ccccc3[nH]2)c1OCC(=O)O	none
O=C(COc1ccc2ccc(=O)oc2c1)N1CCc2ccccc21	none
COc1ccc(S(=O)(=O)N2CCN(C(=O)C3COc4ccccc4O3)CC2)cc1 (stereo not given)	CSN deneddyl inh 45.1 (no result: TPT1 inh) | MMP2 cntr CSN inactive | Thrombin counter 15.7
CCN(CC)c1ccc(NC(=O)COC(=O)/C=C/c2nc3ccccc3s2)cc1	none
CC1CC(C)(C)NC(=S)O1 (stereo not given)	none
O=C(CCl)Nc1nc(-c2ccco2)c(-c2ccco2)s1	CSN deneddyl inh 43 | CSN5 deneddyl 79 | MMP2 cntr CSN inactive | Thrombin counter inactive
Cc1cc2cc(CCNC(=O)CCc3ccccc3)c(=O)[nH]c2cc1C	none
OC[C@@H](O)[C@H](O)C(/C=N/Nc1ccccc1)=N\Nc1ccccc1	none
CCN(CC)CCCN=Cc1c(O)n(-c2c(C)cccc2C)c(=O)c2ccccc12	none (no result: IDE act)
CCOC(=O)C1=C(C)NC(=S)NC1c1ccc(OCC(=O)N2CCCCC2)cc1 (stereo not given)	none
COc1ccc(CNC(=O)CN2C(=O)CCSc3ccc(S(=O)(=O)N4CCCC4)cc32)cc1	none
CCCCNC(=O)C(=O)N/N=C/c1ccc(OCc2ccccc2)cc1	none
COc1cc2c(oc(=O)c3cc(C)cc(OC)c32)c2c(C3OC(C)C(O)C(C)(O)C3O)ccc(O)c12 (stereo not given)	CSN deneddyl inh 35.4 (no result: TPT1 inh, IDE inh) | CSN5 deneddyl 107.3 | MMP2 cntr CSN inactive | Thrombin counter inactive
O=C1C=C(NCc2ccccc2)c2ccccc2C1=O	CSN deneddyl inh 72 (no result: TPT1 inh, IDE inh) | CSN5 deneddyl 77 | MMP2 cntr CSN inactive | Thrombin counter inactive
O=[N+]([O-])c1ccc(C2=NN(c3ccccc3)C(c3ccco3)C2)cc1 (stereo not given)	CSN deneddyl inh 62.6 (no result: TPT1 inh, IDE inh) | CSN5 deneddyl 176.1 | MMP2 cntr CSN inactive | Thrombin counter inactive
CCS(=O)(=O)C1=NN2C(=N)/C(=C\c3ccc(SCc4ccco4)o3)C(=O)N=C2S1	CSN deneddyl inh 116 (no result: TPT1 inh, IDE inh) | CSN5 deneddyl inactive | MMP2 cntr CSN inactive | Thrombin counter 54
COc1ccc(-c2c(C(=O)c3ccc(Br)cc3)[nH]c(N)c2C(=O)c2ccccc2)cc1OC	none (no result: TPT1 inh, IDE inh, IDE act)
Cc1cc(C)c2c(c1)NC(c1cc3c(cc1Br)OCO3)C1CC=CC21 (stereo not given)	none
C/C(=N\NC(=O)c1cc(-c2cccc([N+](=O)[O-])c2)n[nH]1)c1ccccc1O	CSN deneddyl inh 40.2 | MMP2 cntr CSN inactive | Thrombin counter inactive
CCN1C(=O)CS/C1=N\S(=O)(=O)c1ccccc1	none
COc1ccc(C(=O)COc2ccc(C(C)=O)cc2OC)cc1OC	none (no result: TPT1 inh, IDE inh)
Fc1ccc2nncc(SCc3ccccc3Cl)c2c1	none (no result: TPT1 inh, IDE inh)
Cc1occc1-c1nnc(SCC(=O)NC2CCCCC2C)o1 (stereo not given)	none (no result: TPT1 inh, IDE inh)
N=c1oc2ccc3ccccc3c2cc1C(N)=S	none
CCN(CC)CCOC(=O)c1ccc(N/C=C(/C#N)c2nc(-c3cc4ccccc4oc3=O)cs2)cc1	CSN deneddyl inh 119 (no result: TPT1 inh, IDE inh) | CSN5 deneddyl inactive | MMP2 cntr CSN -267 | Thrombin counter 21
CC1=NN(c2ccccc2)C(c2ccco2)C1 (stereo not given)	none (no result: TPT1 inh, IDE inh)
Cn1ccc2cc3c(cc21)CCN3C(=O)Nc1cccnc1	CSN deneddyl inh 102 | CSN5 deneddyl 61 | MMP2 cntr CSN -41 | Thrombin counter inactive
CCOC(=O)/C=C(\C)Sc1cc(O)c2ccccc2c1O	CSN deneddyl inh 42 (no result: TPT1 inh, IDE inh) | CSN5 deneddyl 51 | MMP2 cntr CSN 24 | Thrombin counter inactive
Cc1ccc(S(=O)(=O)NC(C(=O)Oc2ccc3ccc(=O)oc3c2)c2ccccc2)cc1 (stereo not given)	none
O=c1[nH]c2cc3c(cc2cc1CN(CCO)S(=O)(=O)c1ccccc1)OCCO3	none
NCc1cc2c3c(c1)CCCN3CCC2	CSN deneddyl inh 63 | CSN5 deneddyl 88 | MMP2 cntr CSN inactive | Thrombin counter inactive
CC(c1ccccc1)N1CC(C(=O)N2CCCC(C(N)=O)C2)CC1=O (stereo not given)	none (no result: TPT1 inh)
